From publication PMC9007039 (Journal of medicinal chemistry, 2021)

Molecular target: GPC3 (Homo sapiens, UniProt P51654)
Format: cell-based
Conditions: Hep3B cells, 5 µM peptide, confocal microscopy
Summary of the method: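 Hep3B cells were seeded at ~70% confluence in EMEM with 10% FBS and no antibiotics. They were transfected with 5 nmol of each of three GPC3 siRNAs or a negative-control siRNA using a lipofection reagent. Knockdown was confirmed by anti-GPC3 Western blot with GAPDH as loading control. Cells were methanol-fixed and stained with 5 µM IRDye800-labelled peptide for 5 min at RT, plus anti-GPC3 and AF488 secondary. Intensities were quantified from confocal images.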

Sequence of GPC3 (P51654 25-580): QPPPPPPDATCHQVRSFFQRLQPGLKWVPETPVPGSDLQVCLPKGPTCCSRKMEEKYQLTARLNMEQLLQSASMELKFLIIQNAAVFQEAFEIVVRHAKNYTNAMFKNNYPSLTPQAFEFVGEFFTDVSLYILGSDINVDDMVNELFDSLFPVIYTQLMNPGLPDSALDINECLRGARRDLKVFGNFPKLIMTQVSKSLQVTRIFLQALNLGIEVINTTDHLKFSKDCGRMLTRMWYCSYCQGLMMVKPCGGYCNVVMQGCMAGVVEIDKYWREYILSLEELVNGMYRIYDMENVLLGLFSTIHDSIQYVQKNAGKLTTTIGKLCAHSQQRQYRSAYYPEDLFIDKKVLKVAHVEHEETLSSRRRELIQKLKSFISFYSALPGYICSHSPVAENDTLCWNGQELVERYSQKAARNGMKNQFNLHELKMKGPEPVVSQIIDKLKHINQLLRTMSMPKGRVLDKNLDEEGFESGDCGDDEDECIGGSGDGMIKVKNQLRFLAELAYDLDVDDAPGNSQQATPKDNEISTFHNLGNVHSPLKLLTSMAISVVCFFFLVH

- difference in fluorescence intensity siCL versus siGPC3 cells, all 3 siRNAs: non-significant difference
Sequence: FEAEHNLALQTL [FEA*-IRDye800]
